Experiments:
Type in all cases: functional
CCRF-CEM = experiment: Growth inhibition of human CCRF-CEM cells after 48 hrs by SRB assay
Procedure, shortened: (§1)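 NCI 60-cell-line screen. Cells grown in RPMI1640 with 5% fetal calf serum and 2 mM L-glutamine, with inoculum density set by cell line. Preincubated 24 h, then given compound in DMSO at 10^-4 to 10^-8 M (five 10-fold steps) for 48 h continuous exposure. Growth measured by SRB protein assay. GI50, TGI and LC50 reported as –log molar.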

HL-60(TB) = experiment: Growth inhibition of human HL-60(TB) cells after 48 hrs by SRB assay; conditions: HL-60, 48 h
Procedure, shortened: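 NCI 60-cell-line screen: cells grown in RPMI1640 with 5% fetal calf serum and 2 mM L-glutamine, preincubated 24 h, then exposed to compound in DMSO at five concentrations (10^-4 to 10^-8 M) for 48 h continuous exposure. Growth estimated by sulforhodamine B protein assay; reported as pGI50 (-log molar concentration inhibiting net cell growth by 50%).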

K562 = experiment: Growth inhibition of human K562 cells after 48 hrs by SRB assay; conditions: K562, 48 h; procedure, shortened: as §1
MOLT-4 = experiment: Growth inhibition of human MOLT4 cells after 48 hrs by SRB assay; conditions: MOLT-4, 48 h; procedure, shortened: as §1
[1] = Growth inhibition of human […] cells after 48 hrs by SRB assay; procedure, shortened: as §1
EKVX = experiment: Growth inhibition of human EKVX cells after 48 hrs by SRB assay; procedure, shortened: as §1
HOP-62 = experiment: Growth inhibition of human HOP62 cells after 48 hrs by SRB assay; conditions: HOP-62, 48 h; procedure, shortened: as §1
NCI-H460 = experiment: Growth inhibition of human NCI-H460 cells after 48 hrs by SRB assay; conditions: NCI-H460, 48 h; procedure, shortened: as §1
COLO 205 = experiment: Growth inhibition of human COLO205 cells after 48 hrs by SRB assay; conditions: COLO 205, 48 h; procedure, shortened: as §1
HCC 2998 = experiment: Growth inhibition of human HCC2998 cells after 48 hrs by SRB assay; conditions: HCC 2998, 48 h; procedure, shortened: as §1
HCT-116 = experiment: Growth inhibition of human HCT116 cells after 48 hrs by SRB assay; conditions: HCT-116, 48 h; procedure, shortened: as §1
HT-29 = experiment: Growth inhibition of human HT-29 cells after 48 hrs by SRB assay; conditions: HT-29, 48 h; procedure, shortened: as §1
KM12 = experiment: Growth inhibition of human KM12 cells after 48 hrs by SRB assay; conditions: KM12, 48 h; procedure, shortened: as §1
SF-268 = experiment: Growth inhibition of human SF268 cells after 48 hrs by SRB assay; conditions: SF-268, 48 h; procedure, shortened: as §1
SF-295 = experiment: Growth inhibition of human SF295 cells after 48 hrs by SRB assay; conditions: SF-295, 48 h; procedure, shortened: as §1
SF-539 = experiment: Growth inhibition of human SF539 cells after 48 hrs by SRB assay; conditions: SF-539, 48 h; procedure, shortened: as §1
U-251 = experiment: Growth inhibition of human U251 cells after 48 hrs by SRB assay; conditions: U-251, 48 h; procedure, shortened: as §1
Malme-3M = experiment: Growth inhibition of human MALME-3M cells after 48 hrs by SRB assay; procedure, shortened: as §1
MDA-MB-435 = experiment: Growth inhibition of human MDA-MB-435 cells after 48 hrs by SRB assay; conditions: MDA-MB-435, 48 h; procedure, shortened: as §1
SK-MEL-5 = experiment: Growth inhibition of human SK-MEL-5 cells after 48 hrs by SRB assay; conditions: SK-MEL-5, 48 h; procedure, shortened: as §1
UACC-62 = experiment: Growth inhibition of human UACC62 cells after 48 hrs by SRB assay; conditions: UACC-62, 48 h; procedure, shortened: as §1
IGROV-1 = experiment: Growth inhibition of human IGROV1 cells after 48 hrs by SRB assay; conditions: IGROV-1, 48 h; procedure, shortened: as §1
OVCAR-3 = experiment: Growth inhibition of human OVCAR-3 cells after 48 hrs by SRB assay; conditions: OVCAR-3, 48 h; procedure, shortened: as §1
OVCAR-4 = experiment: Growth inhibition of human OVCAR4 cells after 48 hrs by SRB assay; conditions: OVCAR-4, 48 h; procedure, shortened: as §1
OVCAR-8 = experiment: Growth inhibition of human OVCAR8 cells after 48 hrs by SRB assay; conditions: OVCAR-8, 48 h; procedure, shortened: as §1
NCI/ADR-RES = experiment: Growth inhibition of human NCI/ADR-RES cells after 48 hrs by SRB assay; procedure, shortened: as §1
SK-OV-3 = experiment: Growth inhibition of human SKOV3 cells after 48 hrs by SRB assay; conditions: SK-OV-3, 48 h; procedure, shortened: as §1
A498 = experiment: Growth inhibition of human A498 cells after 48 hrs by SRB assay; conditions: A498, 48 h; procedure, shortened: as §1
RXF 393 = experiment: Growth inhibition of human RXF393 cells after 48 hrs by SRB assay; conditions: RXF 393, 48 h; procedure, shortened: as §1
TK-10 = experiment: Growth inhibition of human TK10 cells after 48 hrs by SRB assay; conditions: TK-10, 48 h; procedure, shortened: as §1
UO-31 = experiment: Growth inhibition of human UO31 cells after 48 hrs by SRB assay; conditions: UO-31, 48 h; procedure, shortened: as §1
PC-3 = experiment: Growth inhibition of human PC3 cells after 48 hrs by SRB assay; conditions: PC-3, 48 h; procedure, shortened: as §1
MCF7 = experiment: Growth inhibition of human MCF7 cells after 48 hrs by SRB assay; conditions: MCF7, 48 h; procedure, shortened: as §1
[2] = Growth inhibition of human Hs 578T cells after 48 hrs by SRB assay; procedure, shortened: as §1
BT-549 = experiment: Growth inhibition of human BT549 cells after 48 hrs by SRB assay; conditions: BT-549, 48 h; procedure, shortened: as §1
T47D = experiment: Growth inhibition of human T47D cells after 48 hrs by SRB assay; procedure, shortened: as §1
MDA-MB-468 = experiment: Growth inhibition of human MDA-MB-468 cells after 48 hrs by SRB assay; conditions: MDA-MB-468, 48 h; procedure, shortened: as §1

## COc1cc(C2CC(c3ccc(N(C)C)cc3)=NN2C(C)=O)cc(OC)c1OC (stereo not drawn)
CCRF-CEM
  GI50: 2.51 µM
CCRF-CEM; read-out: pTGI (converted)
  TGI: > 100 µM
HL-60(TB)
  GI50: 1 µM
HL-60(TB); read-out: pTGI (converted)
  TGI: 6.31 µM
K562
  GI50: 1.58 µM
K562; read-out: pTGI (converted)
  TGI: > 100 µM
MOLT-4
  GI50: 3.16 µM
MOLT-4; read-out: pTGI (converted)
  TGI: > 100 µM
[1]
  GI50: 3.16 µM
[1]; read-out: pTGI (converted)
  TGI: 15.8 µM
EKVX
  GI50: 5.01 µM
EKVX; read-out: pTGI (converted)
  TGI: > 100 µM
HOP-62
  GI50: 0.794 µM
HOP-62; read-out: pTGI (converted)
  TGI: > 100 µM
NCI-H460
  GI50: 0.631 µM
NCI-H460; read-out: pTGI (converted)
  TGI: > 100 µM
COLO 205
  GI50: 3.16 µM
COLO 205; read-out: pTGI (converted)
  TGI: 15.8 µM
HCC 2998
  GI50: 1.26 µM
HCC 2998; read-out: pTGI (converted)
  TGI: 20 µM
HCT-116
  GI50: 0.501 µM
HCT-116; read-out: pTGI (converted)
  TGI: 20 µM
HT-29
  GI50: 0.398 µM
HT-29; read-out: pTGI (converted)
  TGI: 15.8 µM
KM12
  GI50: 0.794 µM
KM12; read-out: pTGI (converted)
  TGI: 31.6 µM
SF-268
  GI50: 2.51 µM
SF-268; read-out: pTGI (converted)
  TGI: > 100 µM
SF-295
  GI50: 0.158 µM
SF-295; read-out: pTGI (converted)
  TGI: 0.631 µM
SF-539
  GI50: 1 µM
SF-539; read-out: pTGI (converted)
  TGI: 5.01 µM
U-251
  GI50: 0.631 µM
U-251; read-out: pTGI (converted)
  TGI: > 100 µM
Malme-3M
  GI50: > 100 µM
Malme-3M; read-out: pTGI (converted)
  TGI: > 100 µM
MDA-MB-435
  GI50: 0.2 µM
MDA-MB-435; read-out: pTGI (converted)
  TGI: 0.631 µM
SK-MEL-5
  GI50: 0.631 µM
SK-MEL-5; read-out: pTGI (converted)
  TGI: 12.6 µM
UACC-62
  GI50: 0.631 µM
UACC-62; read-out: pTGI (converted)
  TGI: > 100 µM
IGROV-1
  GI50: 2.51 µM
OVCAR-3
  GI50: 0.251 µM
OVCAR-3; read-out: pTGI (converted)
  TGI: 1 µM
OVCAR-4
  GI50: 3.98 µM
OVCAR-4; read-out: pTGI (converted)
  TGI: > 100 µM
OVCAR-8
  GI50: 5.01 µM
OVCAR-8; read-out: pTGI (converted)
  TGI: > 100 µM
NCI/ADR-RES
  GI50: 0.316 µM
NCI/ADR-RES; read-out: pTGI (converted)
  TGI: 1.26 µM
SK-OV-3
  GI50: 3.98 µM
SK-OV-3; read-out: pTGI (converted)
  TGI: > 100 µM
A498
  GI50: 2.51 µM
A498; read-out: pTGI (converted)
  TGI: 20 µM
RXF 393
  GI50: 1.58 µM
RXF 393; read-out: pTGI (converted)
  TGI: 5.01 µM
TK-10
  GI50: 12.6 µM
TK-10; read-out: pTGI (converted)
  TGI: > 100 µM
UO-31
  GI50: 2.51 µM
UO-31; read-out: pTGI (converted)
  TGI: > 100 µM
PC-3
  GI50: 0.501 µM
PC-3; read-out: pTGI (converted)
  TGI: > 100 µM
MCF7
  GI50: 0.398 µM
MCF7; read-out: pTGI (converted)
  TGI: > 100 µM
[2]
  GI50: 0.398 µM
[2]; read-out: pTGI (converted)
  TGI: 3.16 µM
BT-549
  GI50: 2.51 µM
BT-549; read-out: pTGI (converted)
  TGI: > 100 µM
T47D
  GI50: 6.31 µM
T47D; read-out: pTGI (converted)
  TGI: > 100 µM
MDA-MB-468
  GI50: 1.58 µM
MDA-MB-468; read-out: pTGI (converted)
  TGI: > 100 µM

From ChEMBL document CHEMBL1221342, “Synthesis and in vitro antitumor activity of new 4,5-dihydropyrazole derivatives” (Bioorg Med Chem, 2010)
